Laboratory results published in publication PMC5159748 (Archives of biochemistry and biophysics, 2016).

Legend:
[1] = biological target: Microtubules prepared from porcine tubulin, stabilized with paclitaxel (porcine) (UniProt P02550); test: turbidity increase
[2] = biological target: T1, K346 (Drosophila kinesin-1 motor domain; apo-K346) (Drosophila melanogaster, UniProt P17210); test: stopped-flow FRET; assay type: binding
T1 sequence (P17210 2-346): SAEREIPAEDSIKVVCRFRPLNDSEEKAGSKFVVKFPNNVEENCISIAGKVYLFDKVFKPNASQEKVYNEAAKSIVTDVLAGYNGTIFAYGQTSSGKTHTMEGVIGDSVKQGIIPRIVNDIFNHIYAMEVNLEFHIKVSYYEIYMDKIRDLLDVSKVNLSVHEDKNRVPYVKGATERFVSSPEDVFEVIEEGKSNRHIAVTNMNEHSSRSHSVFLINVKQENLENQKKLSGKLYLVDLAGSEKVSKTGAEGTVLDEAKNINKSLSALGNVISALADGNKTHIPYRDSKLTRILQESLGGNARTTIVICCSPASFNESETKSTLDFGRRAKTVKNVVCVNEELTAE
Summary of the method: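 Apo-K346 (Tev-cleaved, ADP-stripped) at 25 °C in A25 buffer (pH 6.9) with 50 mM KCl and glycerol as indicated. FRET from tyrosines to mdADP: excitation 280 nm, 418 nm long-pass emission. Association: stopped-flow mixing with ≥10-fold excess mdADP, kon = kobs/[mdADP]. Release: 0.84 μM E•mdADP chased with 400 μM MgATP, single-exponential fit. SD from ≥3 transients.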

| Compound | Kd [1] [µM] | Kd [2] [µM] |
| --- | --- | --- |
| K346, monomeric Drosophila kinesin-1 motor domain (amino acids 2-346) (from UniProt P17210 2-346) (domain or fragment) | 1.8 | – |
| CNc1ccccc1C(=O)O[C@H]1C[C@H](n2cnc3c(N)ncnc32)O[C@@H]1COP(=O)(O)OP(=O)(O)O [mdADP] | – | 0.002 |
